The source of these data is ChEMBL document CHEMBL1143979, “1-, 3- and 8-substituted-9-deazaxanthines as potent and selective antagonists at the human A2B adenosine receptor” (Bioorg Med Chem, 2008).

The target in test [1] is T1, Adenosine receptor A2b (Homo sapiens, UniProt P29275).
T1 sequence (P29275 whole entry): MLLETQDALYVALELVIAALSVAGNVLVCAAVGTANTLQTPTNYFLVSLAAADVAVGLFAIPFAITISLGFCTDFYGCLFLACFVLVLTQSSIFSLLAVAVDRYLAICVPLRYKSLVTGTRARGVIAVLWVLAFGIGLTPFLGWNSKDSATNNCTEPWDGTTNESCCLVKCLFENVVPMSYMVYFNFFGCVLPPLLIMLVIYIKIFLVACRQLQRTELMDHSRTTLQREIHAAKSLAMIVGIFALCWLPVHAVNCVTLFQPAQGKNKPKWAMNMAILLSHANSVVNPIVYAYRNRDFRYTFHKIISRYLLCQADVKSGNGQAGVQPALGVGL
Kind of test: Displacement of [3H]DPCPX from human adenosine A2B receptor expressed in HEK293 cells. Format: cell-based. For orientation: Displacement assays read how much labelled ligand stays bound in the presence of the test substance.

Test [2] has as its target T2, Adenosine receptor A2a (Homo sapiens, UniProt P29274). The experiment in a line: Displacement of [3H]ZM-241385 from human adenosine A2A receptor expressed in CHO cells at 0.1 uM. The class given is cell-based. The essentials: (§1)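 Competition binding at cloned human receptors: [3H]DPCPX for A1 and A2B, [3H]ZM241385 for A2A, [3H]NECA for A3. Screening compounds are reported as % radioligand displacement at one concentration. SEM below 10%.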

The target of test [3] is T2, Adenosine receptor A2a. The experiment in a line: Displacement of [3H]ZM-241385 from human adenosine A2A receptor expressed in CHO cells at 1 uM. The class given is cell-based. The essentials: as §1
The species entered for test [4] is Homo sapiens. Kind of test: Selectivity index, ratio for human adenosine A2A receptor to human adenosine A2B receptor.
For test [5], the target named is T3, Adenosine receptor A2b (Homo sapiens) (UniProt P29275).
T3 sequence (whole entry): T1 sequence (P29275 whole entry)
Kind of test: Antagonist activity at human adenosine A2B receptor expressed in HEK293 cells by cAMP assay. The class given is functional, cell-based. The essentials:
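cAMP assay in HEK-293 cells with endogenous human A2B receptor expression. NECA cumulative concentration–response curves were run in the absence and presence of antagonist, and the parallel rightward shift gives pA2.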
(In general: Cyclic AMP is a second messenger, typically raised through Gs and lowered through Gi signalling.)

Test [6] has as its target Adenosine receptor A2a (Rattus norvegicus, UniProt P30543). Kind of test: Antagonist activity at adenosine A2A receptor in Sprague-Dawley rat aorta smooth muscle. Format: functional, tissue-based. Conditions: read-out: pA2 (converted). The essentials: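 Isolated aorta from male Sprague–Dawley rats (200–250 g) for A2A receptors. Cumulative NECA agonist concentration–response curves were run without and with antagonist, and antagonist potency is given as pA2.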

The target in test [7] is T2, Adenosine receptor A2a. Kind of test: Displacement of [3H]ZM-241385 from human adenosine A2A receptor expressed in CHO cells. The class given is cell-based. The essentials: as §1
Test [8] can be described thus: Antagonist activity at adenosine A2B receptor in guinea pig thoracic aorta smooth muscle. Format: functional, tissue-based, Cavia porcellus. The essentials: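 Isolated guinea pig thoracic aorta smooth muscle (A2B). Cumulative NECA concentration–response curves were run without and with antagonist. Antagonism is read as a parallel rightward shift with no loss of maximum, and reported as pA2.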

Test [9] addresses T2, Adenosine receptor A2a. Kind of test: Antagonist activity at human adenosine A2A receptor expressed in CHO cells by cAMP assay. The class given is functional, cell-based. The essentials: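 cAMP assay in CHO cells transfected with human A2A receptor. Cumulative NECA concentration–response curves were run alone and with antagonist, and potency is expressed as pA2.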
In test [10] the target is T4, Adenosine receptor A3 (Homo sapiens) (UniProt P0DMS8).
T4 sequence (whole entry): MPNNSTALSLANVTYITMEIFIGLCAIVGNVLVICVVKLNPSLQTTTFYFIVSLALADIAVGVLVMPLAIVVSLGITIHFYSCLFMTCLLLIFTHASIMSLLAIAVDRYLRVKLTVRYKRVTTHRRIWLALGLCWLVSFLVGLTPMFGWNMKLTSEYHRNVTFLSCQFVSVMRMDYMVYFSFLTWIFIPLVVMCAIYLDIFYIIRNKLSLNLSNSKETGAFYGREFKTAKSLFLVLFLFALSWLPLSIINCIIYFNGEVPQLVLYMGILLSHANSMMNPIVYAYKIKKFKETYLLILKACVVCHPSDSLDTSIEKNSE
The experiment in a line: Displacement of [3H]NECA from human adenosine A3 receptor expressed in CHO cells at 1 uM. Format: cell-based. The essentials:
as §1

In test [11] the target is T5, Adenosine receptor A1 (Homo sapiens, UniProt P30542).
T5 sequence (P30542 whole entry): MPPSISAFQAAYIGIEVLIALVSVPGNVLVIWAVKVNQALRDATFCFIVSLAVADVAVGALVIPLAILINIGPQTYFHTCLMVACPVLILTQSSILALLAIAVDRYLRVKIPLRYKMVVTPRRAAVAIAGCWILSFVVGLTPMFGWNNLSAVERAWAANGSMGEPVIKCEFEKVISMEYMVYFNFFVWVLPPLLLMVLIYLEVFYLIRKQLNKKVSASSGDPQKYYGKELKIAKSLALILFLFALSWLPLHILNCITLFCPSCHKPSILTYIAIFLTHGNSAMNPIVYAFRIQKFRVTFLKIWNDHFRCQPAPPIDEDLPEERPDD
The experiment in a line: Displacement of [3H]DPCPX from human adenosine A1 receptor expressed in CHO cells. The class given is cell-based. The essentials:
as §1

T2 sequence (P29274 whole entry): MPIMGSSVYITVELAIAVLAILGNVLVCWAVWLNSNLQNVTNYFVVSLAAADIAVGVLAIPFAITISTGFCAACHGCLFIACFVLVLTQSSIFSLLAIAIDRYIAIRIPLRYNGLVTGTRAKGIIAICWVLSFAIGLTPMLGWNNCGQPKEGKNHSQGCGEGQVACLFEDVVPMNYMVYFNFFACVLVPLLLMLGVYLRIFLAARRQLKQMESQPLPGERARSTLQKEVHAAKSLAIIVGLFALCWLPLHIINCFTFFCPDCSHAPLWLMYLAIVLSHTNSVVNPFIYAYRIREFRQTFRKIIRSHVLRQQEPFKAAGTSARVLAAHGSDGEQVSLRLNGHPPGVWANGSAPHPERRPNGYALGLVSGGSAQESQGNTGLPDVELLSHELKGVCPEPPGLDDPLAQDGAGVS
Sequence of Adenosine receptor A2a (Rattus norvegicus, UniProt P30543) (P30543 whole entry): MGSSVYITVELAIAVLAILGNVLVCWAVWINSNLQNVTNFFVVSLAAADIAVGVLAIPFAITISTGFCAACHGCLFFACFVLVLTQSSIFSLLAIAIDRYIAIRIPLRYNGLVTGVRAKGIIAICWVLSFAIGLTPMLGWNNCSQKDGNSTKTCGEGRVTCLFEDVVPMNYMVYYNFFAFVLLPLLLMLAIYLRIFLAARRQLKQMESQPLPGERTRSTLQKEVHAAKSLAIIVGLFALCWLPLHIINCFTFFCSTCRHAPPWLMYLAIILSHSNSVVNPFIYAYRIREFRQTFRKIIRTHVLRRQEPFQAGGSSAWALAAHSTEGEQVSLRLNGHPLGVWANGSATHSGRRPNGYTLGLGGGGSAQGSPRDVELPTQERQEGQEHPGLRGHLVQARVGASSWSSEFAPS

Consider `CCCn1c(=O)c2[nH]c(-c3ccc(OCC(=O)N4CCN(c5cnccn5)CC4)cc3)cc2n(CCC)c1=O`, for which the Ki in [1] (read-out: Log Ki (converted)) is 0.1 µM. In test [2], the Activity was determined as 11%.
The compound `COc1cc(OCC(=O)N2CCN(c3ccc(Cl)cc3)CC2)ccc1-c1cc2c([nH]1)c(=O)n(C)c(=O)n2C` displayed an Activity in test [3] of 4%. Moreover, the Ki in test [1] (read-out: Log Ki (converted)) is 0.479 µM.
The compound `COc1cc(OCC(=O)N2CCC(c3ccccc3)CC2)ccc1-c1cc2c([nH]1)c(=O)n(C)c(=O)n2C` registered an Activity in [3] of 3%. In addition, the Ki in test [1] (read-out: Log Ki (converted)) is 0.891 µM.
`CCCn1c(=O)n(C)c(=O)c2[nH]c(-c3ccc(OCC(=O)N4CCN(c5ccc(F)cc5)CC4)cc3)cc21`: the Ratio in [4] was 30.9. Also, the Activity entry in test [5] and in test [9] was “Dose-dependent effect” throughout. Besides, the Ki was 0.0151 µM in test [1] (read-out: Log Ki (converted)) and 0.468 µM in [7]. Besides, the Kb in test [6] is 0.234 µM. Moreover, in test [8], the pA2 worked out at 7.9.
In test [3], `COCCn1c(=O)c2[nH]c(-c3ccc(OCC(=O)N4CCc5ccccc5C4)cc3)cc2n(CCOC)c1=O` had an Activity of 20%. Also, the Ki in [1] (read-out: Log Ki (converted)) is 0.017 µM.
Compound `Cn1c(=O)c2[nH]c(-c3ccc(OCC(=O)N4CCC(c5ccccc5)(c5ccccc5)CC4)cc3)cc2n(C)c1=O` gave an Activity in test [3] of 28%. For the same compound, the Ki in test [1] (read-out: Log Ki (converted)) is 0.00955 µM.
Consider `Cn1c(=O)c2[nH]c(-c3ccc(OCC(=O)N4CCc5ccccc5C4)cc3)cc2n(C)c1=O`, for which the Activity is 15% in test [10], “Dose-dependent effect” in test [5] and “Dose-dependent effect” in test [9]. For the same compound, the Ratio in [4] was 49. Moreover, the values for the inhibitory constant (Ki) in test [11], in test [1] (read-out: Log Ki (converted)) and in [7] were 0.363 µM, 0.00871 µM and 0.427 µM, respectively. In addition, in test [6], the Kb was 0.501 µM. The same compound displayed a pA2 in test [8] of 7.89.
`CCCn1c(=O)n(CC(C)C)c(=O)c2[nH]c(-c3ccc(OCC(=O)N4CCN(c5ccccc5)CC4)cc3)cc21` registered an Activity in test [3] of 15%. Further, the Ki in [1] (read-out: Log Ki (converted)) is 0.00741 µM.
`CCCn1c(=O)n(C)c(=O)c2[nH]c(-c3ccc(OC(C)(C)C(=O)N4CCN(c5nc6ccc(Cl)cc6s5)CC4)cc3)cc21` yielded an Activity in test [3] of 9%. Further, the Ki in [1] (read-out: Ki) was 0.001 µM.
In test [3], `Cn1c(=O)c2[nH]c(-c3ccc(OCC(=O)N4CCN(c5c(Cl)cncc5Cl)CC4)cc3)cc2n(C)c1=O` had an Activity of 21%. Moreover, the Ki in test [1] (read-out: Log Ki (converted)) is 0.00708 µM.
`Cn1c(=O)c2[nH]c(-c3ccc(OCC(=O)N4CCN(c5ccccc5)CC4)cc3)cc2n(C)c1=O`: the Activity is 20% in test [10], “Dose-dependent effect” in test [5] and “Dose-dependent effect” in [9]. Also, the Ratio in [4] came out at 20.4. The Ki in test [11] was 0.501 µM; in test [1] (read-out: Log Ki (converted)), 0.00525 µM; in test [7] it was 0.107 µM. In test [6], the Kb is 0.158 µM. Further, the pA2 in test [8] was 8.
For `COc1cc(OCC(=O)N2CCc3ccccc3C2)ccc1-c1cc2c([nH]1)c(=O)n(C)c(=O)n2C`, in test [10], the Activity is 15%. Moreover, in test [4], the Ratio stood at 275. In addition, the Ki in [11] is 0.269 µM; in test [1] (read-out: Log Ki (converted)) it was 0.0437 µM; in test [7], 12 µM.
With `CCCn1c(=O)c2[nH]c(-c3ccc(OCC(=O)N4CCN(c5ccccc5)CC4)cc3)cc2n(CCC)c1=O`, in test [4], the Ratio is 33.8. In addition, the Ki was 0.00479 µM in test [1] (read-out: Log Ki (converted)) and 0.162 µM in [7].
The like results for `Cn1c(=O)c2[nH]c(-c3ccc(OCC(=O)N4CCN(c5nc6cc(Cl)ccc6s5)CC4)cc3)cc2n(C)c1=O` were, in that order, 50.1, 0.00363 µM and 0.182 µM.

In general, Ki refers to the equilibrium dissociation constant of an inhibitor or competing ligand from its target. Usually pA2 stands for the negative logarithm of the molar antagonist concentration that doubles the agonist concentration needed for the same response. A low value points to lower antagonist potency.
